Activity calls are given as the source filed them. No cut-off for these calls is given here.
Key:
Type in all cases: functional
Trichoderma koningii [1] = experiment: Antifungal activity against Trichoderma koningii assessed as radial growth at 1% after 72 hrs by poison food technique of Flack relative to control
Method in brief: (§1)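 Acetone stock added to molten sterilized PDA to final 0.5–7%, plated in 90 mm dishes with compound-free plates as control. Each plate was inoculated with a 9 mm disc from a 4-day-old culture, incubated at 25 ± 1 °C, and colony diameter measured at 24 h intervals. % inhibition = (control − treatment)/control × 100; three replicates averaged.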

Trichoderma koningii [2] = experiment: Antifungal activity against Trichoderma koningii assessed as radial growth at 5% after 24 hrs by poison food technique of Flack
Method in brief: (§2)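 Poisoned-food method: acetone stock mixed into molten sterilized potato dextrose agar to final 0.5, 1, 3, 5 or 7%, poured into 90 mm plates. Plates were inoculated with a 9 mm mycelial disc from a 4-day-old pure culture and incubated at 25 ± 1 °C. Colony diameter (mm) was read every 24 h; mean of three replicates.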

Trichoderma koningii [3] = experiment: Antifungal activity against Trichoderma koningii assessed as radial growth at 7% after 24 hrs by poison food technique of Flack; method in brief: as §2
Trichoderma koningii [4] = experiment: Antifungal activity against Trichoderma koningii assessed as radial growth at 7% after 48 hrs by poison food technique of Flack relative to control; method in brief: as §1
Aspergillus niger [5] = experiment: Antifungal activity against Aspergillus niger assessed as radial growth at 3% after 24 hrs by poison food technique of Flack
Method in brief: (§3)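 Poisoned-food assay on potato dextrose agar. Compound stock in acetone was added to molten sterilized PDA to a final 0.5, 1, 3, 5 or 7%, then 20 mL was poured per 90 mm plate. Each plate was inoculated with a 9 mm mycelial disc from a 4-day-old pure culture and incubated at 25 ± 1 °C. Colony diameter (mm) was read every 24 h; mean of three replicates.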

Aspergillus niger [6] = experiment: Antifungal activity against Aspergillus niger assessed as radial growth at 5% after 24 hrs by poison food technique of Flack; method in brief: as §3
Aspergillus niger [7] = experiment: Antifungal activity against Aspergillus niger assessed as radial growth at 7% after 24 hrs by poison food technique of Flack; method in brief: as §3
Aspergillus niger [8] = experiment: Antifungal activity against Aspergillus niger assessed as radial growth at 7% after 48 hrs by poison food technique of Flack; method in brief: as §3
Aspergillus niger [9] = experiment: Antifungal activity against Aspergillus niger assessed as radial growth at 7% after 72 hrs by poison food technique of Flack; method in brief: as §3
Aspergillus niger [10] = experiment: Antifungal activity against Aspergillus niger assessed as radial growth at 5% after 48 hrs by poison food technique of Flack relative to control
Aspergillus niger [11] = experiment: Antifungal activity against Aspergillus niger assessed as radial growth at 7% after 72 hrs by poison food technique of Flack relative to control
Trichoderma hamatum [12] = experiment: Growth promotion of Trichoderma hamatum assessed as radial growth at 1% after 24 hrs by poison food technique of Flack relative to control
Trichoderma hamatum [13] = experiment: Growth promotion of Trichoderma hamatum assessed as radial growth at 1% after 48 hrs by poison food technique of Flack relative to control
Trichoderma hamatum [14] = experiment: Growth promotion of Trichoderma hamatum assessed as radial growth at 0.5% after 24 hrs by poison food technique of Flack relative to control
Method in brief: (§4)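 Growth increase in poisoned PDA plates (acetone stock, final 0.5 or 1%) against untreated control plates. Inoculum was a 9 mm mycelial disc from a 4-day-old culture, incubated at 25 ± 1 °C, with colony diameter read every 24 h. Where treated growth exceeded control, percentage increase over control was recorded; average of three replicates.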

Trichoderma hamatum [15] = experiment: Growth promotion of Trichoderma hamatum assessed as radial growth at 0.5% after 48 hrs by poison food technique of Flack relative to control
Trichoderma hamatum [16] = experiment: Antifungal activity against Trichoderma hamatum assessed as radial growth at 7% after 48 hrs by poison food technique of Flack; method in brief: as §2
Aspergillus niger [17] = experiment: Growth promotion of Aspergillus niger assessed as radial growth at 1% after 48 hrs by poison food technique of Flack relative to control; method in brief: as §4
Aspergillus niger [18] = experiment: Growth promotion of Aspergillus niger assessed as radial growth at 1% after 72 hrs by poison food technique of Flack relative to control; method in brief: as §4
Trichoderma koningii [19] = experiment: Growth promotion of Trichoderma koningii assessed as radial growth at 1% after 24 hrs by poison food technique of Flack relative to control
Trichoderma koningii [20] = experiment: Growth promotion of Trichoderma koningii assessed as radial growth at 1% after 48 hrs by poison food technique of Flack relative to control
Trichoderma koningii [21] = experiment: Growth promotion of Trichoderma koningii assessed as radial growth at 1% after 72 hrs by poison food technique of Flack relative to control
Trichoderma koningii [22] = experiment: Growth promotion of Trichoderma koningii assessed as radial growth at 0.5% after 24 hrs by poison food technique of Flack relative to control
Trichoderma koningii [23] = experiment: Growth promotion of Trichoderma koningii assessed as radial growth at 0.5% after 48 hrs by poison food technique of Flack relative to control
Trichoderma koningii [24] = experiment: Growth promotion of Trichoderma koningii assessed as radial growth at 0.5% after 72 hrs by poison food technique of Flack relative to control
Aspergillus niger [25] = experiment: Growth promotion of Aspergillus niger assessed as radial growth at 0.5% after 24 hrs by poison food technique of Flack relative to control; method in brief: as §4
Aspergillus niger [26] = experiment: Growth promotion of Aspergillus niger assessed as radial growth at 0.5% after 48 hrs by poison food technique of Flack relative to control; method in brief: as §4
Aspergillus niger [27] = experiment: Growth promotion of Aspergillus niger assessed as radial growth at 0.5% after 72 hrs by poison food technique of Flack relative to control; method in brief: as §4
Trichoderma koningii [28] = experiment: Antifungal activity against Trichoderma koningii assessed as radial growth at 7% after 48 hrs by poison food technique of Flack; method in brief: as §2
Aspergillus niger [29] = experiment: Growth promotion of Aspergillus niger assessed as radial growth at 1% after 24 hrs by poison food technique of Flack relative to control; method in brief: as §4
Trichoderma hamatum [30] = experiment: Growth promotion of Trichoderma hamatum assessed as radial growth at 0.5% after 72 hrs by poison food technique of Flack relative to control
Trichoderma koningii [31] = experiment: Antifungal activity against Trichoderma koningii assessed as radial growth at 3% after 24 hrs by poison food technique of Flack; method in brief: as §2
Trichoderma koningii [32] = experiment: Antifungal activity against Trichoderma koningii assessed as radial growth at 5% after 48 hrs by poison food technique of Flack; method in brief: as §2
Trichoderma hamatum [33] = experiment: Antifungal activity against Trichoderma hamatum assessed as radial growth at 5% after 24 hrs by poison food technique of Flack; method in brief: as §2
Trichoderma hamatum [34] = experiment: Antifungal activity against Trichoderma hamatum assessed as radial growth at 7% after 72 hrs by poison food technique of Flack; method in brief: as §2
Trichoderma hamatum [35] = experiment: Antifungal activity against Trichoderma hamatum assessed as radial growth at 5% after 48 hrs by poison food technique of Flack; method in brief: as §2
Aspergillus niger [36] = experiment: Antifungal activity against Aspergillus niger assessed as radial growth at 5% after 48 hrs by poison food technique of Flack; method in brief: as §3

Compound	inhibition (INH) (Trichoderma koningii [1]) [%]	Activity (Trichoderma koningii [2])	Activity (Trichoderma koningii [3])	inhibition (INH) (Trichoderma koningii [4]) [%]	Activity (Aspergillus niger [7])	Activity (Aspergillus niger [8])	Activity (Aspergillus niger [9])	inhibition (INH) (Aspergillus niger [10]) [%]	inhibition (INH) (Aspergillus niger [11]) [%]	Activity (Trichoderma hamatum [16])	Activity (Aspergillus niger [17]) [%]	Activity (Aspergillus niger [18]) [%]	Activity (Trichoderma koningii [20]) [%]	Activity (Trichoderma koningii [22]) [%]	Activity (Trichoderma koningii [23]) [%]	Activity (Trichoderma koningii [24]) [%]	Activity (Aspergillus niger [25]) [%]	Activity (Aspergillus niger [26]) [%]	Activity (Aspergillus niger [27]) [%]	Activity (Trichoderma hamatum [33])	also measured
CCOC(=O)C1=C(C)NC(=O)NC1c1ccc(N(C)C)cc1 (configuration not stated)	48.29	Active	Active	87.09	Active	Active	Active	87.5	100	–	–	–	–	–	–	–	–	–	–	–	Activity (Aspergillus niger [5]): Active; Activity (Aspergillus niger [6]): Active; Activity (Trichoderma hamatum [12]): 3.15%; Activity (Trichoderma hamatum [13]): 1.5%; Activity (Trichoderma hamatum [14]): 8.97%; Activity (Trichoderma hamatum [15]): 3.3%
CCOC(=O)C1=C(C)NC(=S)NC1c1ccccc1 (configuration not stated)	0	–	–	90.96	Active	Active	Active	54.54	100	Active	50	75.75	3.92	36.06	16.26	2.97	133	96.9	106.06	–	Activity (Trichoderma koningii [19]): 26.94%; Activity (Trichoderma koningii [21]): 2.97%
CCOC(=O)C1=C(C)NC(=O)NC1c1ccccc1O (configuration not stated)	0.67	–	Active	100	Active	Active	–	65.66	92.85	Active	–	–	–	6.49	11.97	6.37	3.2	–	–	–	Activity (Trichoderma koningii [28]): Active; Activity (Trichoderma koningii [19]): 5.79%; Activity (Aspergillus niger [29]): 7.4%; Activity (Trichoderma hamatum [14]): 5.68%; Activity (Trichoderma hamatum [15]): 19.53%; Activity (Trichoderma hamatum [30]): 4.07%
CCOC(=O)C1=C(C)NC(=O)NC1c1ccccc1 (configuration not stated)	10.86	Active	Active	100	Active	–	–	81.17	76.7	Active	13.37	7.76	–	–	–	–	19.44	64.39	27.63	Active	Activity (Trichoderma koningii [31]): Active; Activity (Trichoderma koningii [32]): Active; Activity (Trichoderma koningii [28]): Active; Activity (Trichoderma hamatum [34]): Active
CCOC(=O)C1=C(C)NC(=S)NC1c1ccc(N(C)C)cc1 (configuration not stated)	0	–	Active	95.31	Active	Active	Active	100	100	Active	86.6	92.07	18.21	15.38	18.75	2.7	60	103.2	100	Active	Activity (Trichoderma hamatum [35]): Active; Activity (Aspergillus niger [6]): Active; Activity (Aspergillus niger [36]): Active; Activity (Trichoderma koningii [21]): 1.35%
CCOC(=O)C1=C(C)NC(=S)NC1c1ccccc1O (configuration not stated)	14.37	Active	Active	93.75	–	–	–	50	36.14	Active	94.34	104.34	113.53	19.71	53.12	1.25	90.09	129.68	93.61	Active	Activity (Trichoderma hamatum [35]): Active; Activity (Trichoderma hamatum [30]): 0.42%
